Measurements published in ChEMBL document CHEMBL4261564, “Studies on enantioselectivity of chiral 4-acetylamino-6-alkyloxy-2-alkylthiopyrimidines acting as antagonists of the human A3 adenosine receptor” (Medchemcomm, 2018).

These molecules were tested against T1, Adenosine receptor A3 (Homo sapiens, UniProt P0DMS8) (assay: Displacement of [3H]NECA from recombinant human adenosine A3 receptor expressed in CHO cell membranes measured after 180 mins).
T1 sequence (P0DMS8 whole entry): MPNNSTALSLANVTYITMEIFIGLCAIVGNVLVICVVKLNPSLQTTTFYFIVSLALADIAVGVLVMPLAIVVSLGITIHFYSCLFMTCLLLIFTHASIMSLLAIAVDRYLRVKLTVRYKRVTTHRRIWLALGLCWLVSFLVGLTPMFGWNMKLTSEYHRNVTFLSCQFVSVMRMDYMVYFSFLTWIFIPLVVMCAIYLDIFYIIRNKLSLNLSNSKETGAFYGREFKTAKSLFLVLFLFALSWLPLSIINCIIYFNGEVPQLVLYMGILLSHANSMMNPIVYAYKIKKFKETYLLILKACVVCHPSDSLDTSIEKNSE

Ki [nM]	Structure (SMILES)
440	CCCOc1cc(NC(C)=O)nc(S[C@@H](C)c2ccccc2)n1
183	CC[C@H](C)Oc1cc(NC(C)=O)nc(SCc2ccccc2)n1
0.5	CCCSc1nc(NC(C)=O)cc(O[C@@H](C)c2ccccc2)n1
0.6	CCCSc1nc(NC(C)=O)cc(OC(C)c2ccccc2)n1 (racemic)
1.7	CCCSc1nc(NC(C)=O)cc(O[C@H](C)c2ccccc2)n1
580	CCCOc1cc(NC(C)=O)nc(SC(C)c2ccccc2)n1 (racemic)
737	CCCOc1cc(NC(C)=O)nc(S[C@H](C)c2ccccc2)n1
195	CCC(C)Oc1cc(NC(C)=O)nc(SCc2ccccc2)n1 (racemic)
1390	CC[C@@H](C)Oc1cc(NC(C)=O)nc(SCc2ccccc2)n1

These molecules were tested against Adenosine receptor A2a (Homo sapiens, UniProt P29274) (assay: Displacement of [3H]NECA from recombinant human adenosine A2A receptor expressed in CHO cell membranes measured after 90 mins).
Adenosine receptor A2a, sequence (P29274 whole entry): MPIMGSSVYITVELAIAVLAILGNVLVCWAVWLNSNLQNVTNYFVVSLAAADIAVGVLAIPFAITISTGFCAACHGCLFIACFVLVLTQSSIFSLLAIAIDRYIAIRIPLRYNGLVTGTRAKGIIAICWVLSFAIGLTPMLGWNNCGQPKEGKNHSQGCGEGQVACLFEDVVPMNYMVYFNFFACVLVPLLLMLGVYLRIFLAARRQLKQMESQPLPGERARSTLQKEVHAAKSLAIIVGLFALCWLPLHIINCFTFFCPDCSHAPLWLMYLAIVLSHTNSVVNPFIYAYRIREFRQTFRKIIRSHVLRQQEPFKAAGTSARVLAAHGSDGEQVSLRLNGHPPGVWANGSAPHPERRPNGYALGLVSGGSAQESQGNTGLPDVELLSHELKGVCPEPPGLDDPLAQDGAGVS

Ki [nM]	Structure (SMILES)
> 1000	CCCSc1nc(NC(C)=O)cc(OC(C)c2ccccc2)n1 (racemic)
> 1000	CCCOc1cc(NC(C)=O)nc(SC(C)c2ccccc2)n1 (racemic)
> 1000	CCC(C)Oc1cc(NC(C)=O)nc(SCc2ccccc2)n1 (racemic)

The molecules below were run against T2, Adenosine receptor A1 (Homo sapiens, UniProt P30542) (assay: Displacement of [3H]DPCPX from human adenosine A1 receptor expressed in CHO cell membranes after 180 mins).
T2 sequence (P30542 whole entry): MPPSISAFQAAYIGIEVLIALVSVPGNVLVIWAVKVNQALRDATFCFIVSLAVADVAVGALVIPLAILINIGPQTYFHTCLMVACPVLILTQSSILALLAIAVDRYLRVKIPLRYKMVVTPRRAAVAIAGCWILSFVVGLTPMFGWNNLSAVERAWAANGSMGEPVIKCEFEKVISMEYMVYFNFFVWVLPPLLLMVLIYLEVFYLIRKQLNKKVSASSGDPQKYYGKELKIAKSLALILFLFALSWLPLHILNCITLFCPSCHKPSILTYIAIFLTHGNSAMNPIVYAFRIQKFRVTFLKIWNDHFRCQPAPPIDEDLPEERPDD
Summary of the method: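 Membranes (30 µg protein) are incubated with 3 nM [3H]DPCPX at 25 °C in Tris-HCl 50 mM, MgCl2 2 mM, ADA 2 U/mL, pH 7.4. Six test concentrations are used, and nonspecific binding is set with 50 µM R-PIA. The Kd of 3 nM is used for Ki. Values are the mean of at least three experiments, each in duplicate.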

Ki [nM]	Structure (SMILES)
> 1000	CCCSc1nc(NC(C)=O)cc(OC(C)c2ccccc2)n1 (racemic)
> 1000	CCCOc1cc(NC(C)=O)nc(SC(C)c2ccccc2)n1 (racemic)
> 1000	CCC(C)Oc1cc(NC(C)=O)nc(SCc2ccccc2)n1 (racemic)

What follows are molecules tested against T3, Adenosine receptor A2b (Homo sapiens, UniProt P29275) (assay: Displacement of [3H]NECA from recombinant human adenosine A2B receptor expressed in CHO cell membranes measured after 180 mins).
T3 sequence (P29275 whole entry): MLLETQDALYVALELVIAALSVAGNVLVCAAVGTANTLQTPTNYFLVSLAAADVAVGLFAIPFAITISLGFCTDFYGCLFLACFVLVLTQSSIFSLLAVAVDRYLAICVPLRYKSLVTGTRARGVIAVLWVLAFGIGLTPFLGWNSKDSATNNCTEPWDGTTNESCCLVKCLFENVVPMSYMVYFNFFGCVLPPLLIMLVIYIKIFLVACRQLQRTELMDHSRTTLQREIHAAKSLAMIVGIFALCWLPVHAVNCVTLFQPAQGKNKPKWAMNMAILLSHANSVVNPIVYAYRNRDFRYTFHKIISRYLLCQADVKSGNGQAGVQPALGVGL

Ki [nM]	Structure (SMILES)
> 1000	CCCSc1nc(NC(C)=O)cc(OC(C)c2ccccc2)n1 (racemic)
> 1000	CCCOc1cc(NC(C)=O)nc(SC(C)c2ccccc2)n1 (racemic)
> 1000	CCC(C)Oc1cc(NC(C)=O)nc(SCc2ccccc2)n1 (racemic)

These molecules were tested against T1, Adenosine receptor A3 (assay: Antagonist activity at recombinant human adenosine A3 receptor expressed in CHO cells assessed as reduction in Cl-IB-MECA-induced inhibition of forskolin-stimulated [3H]cAMP accumulation preincubated for 10 mins followed by Cl-IB-MECA addition measured after 30 mins by liquid scintillation counting method).
Format: functional, cell-based
Summary of the method: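 A3 AR CHO cells are plated at about 30,000 per well and used 24 h later. They are preincubated 15 min at 37 °C in DMEM containing ADA 1 U/mL and Ro20-1724 20 µM. Compound is added 10 min before Cl-IB-MECA, with 1 µM forskolin present. The reaction is stopped with 0.4 N HCl and neutralised with KOH. cAMP is measured by competitive binding of [3H]cAMP (2 nM) to bovine adrenal binding protein for 150 min at 0 °C, then filtered and counted by scintillation.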

IC50 [nM]	Structure (SMILES)
428	CCCOc1cc(NC(C)=O)nc(S[C@@H](C)c2ccccc2)n1
153	CC[C@H](C)Oc1cc(NC(C)=O)nc(SCc2ccccc2)n1
7.9	CCCSc1nc(NC(C)=O)cc(O[C@@H](C)c2ccccc2)n1
